Measurements from PMC2831464 (Clinical cancer research : an official journal of the …, 2010).
Entries after “also recorded” stand apart in the source; their conditions may differ.

What was measured:
[1] = Phase I dose escalation: dose limiting toxicities, MTD and CTCAE 3.0 toxicities; assay type: in vivo, human
How it was run: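 Adults (>18 y) had refractory solid tumors, ECOG ≤2 and adequate marrow, hepatic and renal function. Test compound in 5% dextrose (0.05–0.5 mg/mL) was given as a 1-h IV infusion daily × 5 every 21 days, within 4 h of reconstitution. Premedication was oral dexamethasone, ondansetron, loratadine, famotidine and diphenhydramine. […] DLTs were assessed in cycle 1 by CTCAE v3.0. MTD was the level below that giving DLT in ≥2 patients.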

UGT1A1 = conditions: cited from earlier work
[2] = CTCAE related toxicities, Blood/bone marrow
[3] = CTCAE related toxicities, Cardiac general
[4] = CTCAE related toxicities, Constitutional symptoms
[5] = CTCAE related toxicities, Dermatology/skin
[6] = CTCAE related toxicities, Gastrointestinal
[7] = CTCAE related toxicities, Hemorrhage/bleeding
[8] = CTCAE related toxicities, Infection
[9] = CTCAE related toxicities, Metabolic/laboratory
[10] = CTCAE related toxicities, Musculoskeletal
[11] = CTCAE related toxicities, Neurology
[12] = CTCAE related toxicities, Pulmonary

In the case of `CC[C@@]1(O)C(=O)OCc2c1cc1n(c2=O)Cc2c-1nc1ccc(O)cc1c2[Si](C)(C)C(C)(C)C` [AR-67, 7-t-butyldimethylsilyl-10-hydroxycamptothecin], the “Common Grade 3 and 4 toxicities: anemia” value ([1]; 26 patients, all dosage levels) is reported as 11.5%, the “Common Grade 3 and 4 toxicities: fatigue” value ([1]; 26 patients, all dosage levels) is reported as 15.4% and the “Common Grade 3 and 4 toxicities: leukopenia (leukocytopenia)” value ([1]; 26 patients, all dosage levels) is reported as 23%. The “Common Grade 3 and 4 toxicities: neutropenia” value ([1]; 26 patients, all dosage levels) was 11.5%, the “Common Grade 3 and 4 toxicities: thrombocytopenia” value ([1]; 26 patients, all dosage levels) was 15.4% and the Diarrhea ([1]; 26 patients, all dosage levels) was “No diarrhea; also recorded: none of the patients experienced”. For the same compound, the “Infusion related allergic (hypersensitivity) reactions” value ([1]; 26 patients, premedicated, cremophor-ethanol formulation) was “none of the patients experienced; also recorded: no patients exhibited hypersensitivity reactions”, the “Hemoglobin, Grade 1” value [1, 2] was 8 and the “Hemoglobin, Grade 2” value [1, 2] was 12. The “Hemoglobin, Grade 3” value [1, 2] was 6, the “Hemoglobin, Grade 4” value [1, 2] was 0 and the “Hemoglobin, Total” value [1, 2] was 26. The “Leukocytes (total WBC), Grade 1” value [1, 2] was 18, the “Leukocytes (total WBC), Grade 2” value [1, 2] was 15 and the “Leukocytes (total WBC), Grade 3” value [1, 2] was 8. For the same compound, the “Leukocytes (total WBC), Grade 4” value [1, 2] was 0, the “Leukocytes (total WBC), Total” value [1, 2] was 41 and the “Monocytopenia, Grade 1” value [1, 2] was 0. The “Monocytopenia, Grade 2” value [1, 2] was 0, the “Monocytopenia, Grade 3” value [1, 2] was 0 and the “Monocytopenia, Grade 4” value [1, 2] was 1. For the same compound, the “Monocytopenia, Total” value [1, 2] was 1, the “Neutrophils/granulocytes (ANC/AGC), Grade 1” value [1, 2] was 3 and the “Neutrophils/granulocytes (ANC/AGC), Grade 2” value [1, 2] was 10. The “Neutrophils/granulocytes (ANC/AGC), Grade 3” value [1, 2] was 5, the “Neutrophils/granulocytes (ANC/AGC), Grade 4” value [1, 2] was 1 and the “Neutrophils/granulocytes (ANC/AGC), Total” value [1, 2] was 19. For the same compound, the “Platelets, Grade 2” value [1, 2] was 8, the “Platelets, Grade 3” value [1, 2] was 9 and the “Hypotension, Grade 1” value [1, 3] was 0. For the same compound, the “Hypotension, Grade 2” value [1, 3] was 1, the “Hypotension, Grade 3” value [1, 3] was 0 and the “Hypotension, Grade 4” value [1, 3] was 0. For the same compound, the “Hypotension, Total” value [1, 3] was 1, the “Fatigue (asthenia, lethargy, malaise), Grade 1” value [1, 4] was 4 and the “Fatigue (asthenia, lethargy, malaise), Grade 3” value [1, 4] was 8. The “Fatigue (asthenia, lethargy, malaise), Grade 4” value [1, 4] was 0, the “Fatigue (asthenia, lethargy, malaise), Total” value [1, 4] was 26 and the “Fever (in the absence of neutropenia), Grade 1” value [1, 4] was 0. For the same compound, the “Fever (in the absence of neutropenia), Grade 2” value [1, 4] was 1, the “Fever (in the absence of neutropenia), Grade 3” value [1, 4] was 0 and the “Fever (in the absence of neutropenia), Grade 4” value [1, 4] was 0. For the same compound, the “Fever (in the absence of neutropenia), Total” value [1, 4] was 1, the “Insomnia, Grade 1” value [1, 4] was 2 and the “Insomnia, Grade 2” value [1, 4] was 5. The “Insomnia, Grade 3” value [1, 4] was 0, the “Insomnia, Grade 4” value [1, 4] was 0 and the “Insomnia, Total” value [1, 4] was 7. For the same compound, the “Weight loss, Grade 1” value [1, 4] was 2, the “Weight loss, Grade 2” value [1, 4] was 0 and the “Weight loss, Grade 3” value [1, 4] was 0. The “Weight loss, Grade 4” value [1, 4] was 0, the “Weight loss, Total” value [1, 4] was 2 and the “Nail changes, Grade 1” value [1, 5] was 1. For the same compound, the “Nail changes, Grade 2” value [1, 5] was 0, the “Nail changes, Grade 3” value [1, 5] was 0 and the “Nail changes, Grade 4” value [1, 5] was 0. The “Nail changes, Total” value [1, 5] was 1, the “Pruritus/itching/Dry skin/Flushing, Grade 2” value [1, 5] was 0 and the “Pruritus/itching/Dry skin/Flushing, Grade 3” value [1, 5] was 0. For the same compound, the “Pruritus/itching/Dry skin/Flushing, Grade 4” value [1, 5] was 0, the “Pruritus/itching/Dry skin/Flushing, Total” value [1, 5] was 7 and the “Rash/desquamation, Grade 1” value [1, 5] was 2. For the same compound, the “Rash/desquamation, Grade 2” value [1, 5] was 1, the “Rash/desquamation, Grade 3” value [1, 5] was 0 and the “Rash/desquamation, Grade 4” value [1, 5] was 0. The “Rash/desquamation, Total” value [1, 5] was 3, the “Anorexia/Taste Alteration, Grade 1” value [1, 6] was 4 and the “Anorexia/Taste Alteration, Grade 3” value [1, 6] was 1. The “Anorexia/Taste Alteration, Grade 4” value [1, 6] was 0, the “Anorexia/Taste Alteration, Total” value [1, 6] was 12 and the “Constipation/Dehydration, Grade 1” value [1, 6] was 6. The “Constipation/Dehydration, Grade 2” value [1, 6] was 8, the “Constipation/Dehydration, Grade 3” value [1, 6] was 0 and the “Constipation/Dehydration, Grade 4” value [1, 6] was 0. For the same compound, the “Mucositis/stomatitis, Grade 1” value [1, 6] was 2, the “Mucositis/stomatitis, Grade 2” value [1, 6] was 0 and the “Mucositis/stomatitis, Grade 3” value [1, 6] was 0. For the same compound, the “Mucositis/stomatitis, Grade 4” value [1, 6] was 0, the “Mucositis/stomatitis, Total” value [1, 6] was 2 and the “Nausea, Grade 2” value [1, 6] was 0. For the same compound, the “Nausea, Grade 3” value [1, 6] was 0, the “Nausea, Grade 4” value [1, 6] was 0 and the “Hemorrhage, GI - Duodenum, Grade 1” value [1, 7] was 0. The “Hemorrhage, GI - Duodenum, Grade 2” value [1, 7] was 0, the “Hemorrhage, GI - Duodenum, Grade 3” value [1, 7] was 1 and the “Hemorrhage, GI - Duodenum, Grade 4” value [1, 7] was 0. The “Hemorrhage, GI - Duodenum, Total” value [1, 7] was 1, the “Febrile neutropenia, Grade 1” value [1, 8] was 0 and the “Febrile neutropenia, Grade 2” value [1, 8] was 0. The “Febrile neutropenia, Grade 3” value [1, 8] was 1, the “Febrile neutropenia, Grade 4” value [1, 8] was 2 and the “Febrile neutropenia, Total” value [1, 8] was 3. The “Infection - ANC grade 0–2, Grade 1” value [1, 8] was 3, the “Infection - ANC grade 0–2, Grade 2” value [1, 8] was 4 and the “Infection - ANC grade 0–2, Grade 3” value [1, 8] was 0. The “Infection - ANC grade 0–2, Grade 4” value [1, 8] was 2, the “Infection - ANC grade 0–2, Total” value [1, 8] was 9 and the “Infection with unknown ANC, Grade 1” value [1, 8] was 2. For the same compound, the “Infection with unknown ANC, Grade 2” value [1, 8] was 1, the “Infection with unknown ANC, Grade 3” value [1, 8] was 0 and the “Infection with unknown ANC, Grade 4” value [1, 8] was 0. The “Infection with unknown ANC, Total” value [1, 8] was 3, the “ALT, SGPT, Alkaline Phosphatase, Grade 1” value [1, 9] was 8 and the “ALT, SGPT, Alkaline Phosphatase, Grade 2” value [1, 9] was 0. For the same compound, the “ALT, SGPT, Alkaline Phosphatase, Grade 3” value [1, 9] was 0, the “ALT, SGPT, Alkaline Phosphatase, Grade 4” value [1, 9] was 0 and the “ALT, SGPT, Alkaline Phosphatase, Total” value [1, 9] was 8. For the same compound, the “Electrolyte abnormalities, Grade 1” value [1, 9] was 8, the “Electrolyte abnormalities, Grade 2” value [1, 9] was 0 and the “Electrolyte abnormalities, Grade 3” value [1, 9] was 0. For the same compound, the “Electrolyte abnormalities, Grade 4” value [1, 9] was 0, the “Electrolyte abnormalities, Total” value [1, 9] was 8 and the “Extremity-lower (gait/walking), Grade 1” value [1, 10] was 1. The “Extremity-lower (gait/walking), Grade 2” value [1, 10] was 0, the “Extremity-lower (gait/walking), Grade 3” value [1, 10] was 0 and the “Extremity-lower (gait/walking), Grade 4” value [1, 10] was 0. The “Extremity-lower (gait/walking), Total” value [1, 10] was 1, the “Muscle weakness – Lower extremity, Grade 1” value [1, 10] was 0 and the “Muscle weakness – Lower extremity, Grade 2” value [1, 10] was 3. The “Muscle weakness – Lower extremity, Grade 3” value [1, 10] was 1, the “Muscle weakness – Lower extremity, Grade 4” value [1, 10] was 0 and the “Muscle weakness – Lower extremity, Total” value [1, 10] was 4. For the same compound, the “Dizziness, Grade 1” value [1, 11] was 0, the “Dizziness, Grade 2” value [1, 11] was 1 and the “Dizziness, Grade 3” value [1, 11] was 0. The “Dizziness, Grade 4” value [1, 11] was 0, the “Dizziness, Total” value [1, 11] was 1 and the “Neuropathy: sensory, Grade 1” value [1, 11] was 1. For the same compound, the “Neuropathy: sensory, Grade 2” value [1, 11] was 0, the “Neuropathy: sensory, Grade 3” value [1, 11] was 0 and the “Neuropathy: sensory, Grade 4” value [1, 11] was 0. The “Neuropathy: sensory, Total” value [1, 11] was 1, the “Dyspnea, Grade 1” value [1, 12] was 1 and the “Dyspnea, Grade 2” value [1, 12] was 0. The “Dyspnea, Grade 3” value [1, 12] was 0, the “Dyspnea, Grade 4” value [1, 12] was 0 and the “Dyspnea, Total” value [1, 12] was 1. For the same compound, the “Hiccoughs (hiccups, singultus), Grade 1” value [1, 12] was 2, the “Hiccoughs (hiccups, singultus), Grade 2” value [1, 12] was 1 and the “Hiccoughs (hiccups, singultus), Grade 3” value [1, 12] was 0. The “Hiccoughs (hiccups, singultus), Grade 4” value [1, 12] was 0, the “Hiccoughs (hiccups, singultus), Total” value [1, 12] was 3 and the “DLT per Cohort” value ([1]; Level 5.5, 7.5 mg/m2/day daily × 5, n=7, cycle 1) was “one of seven”. The “DLT per Cohort” value ([1]; Level 6, 8.9 mg/m2/day daily × 5, n=4, cycle 1) was “two of four”, the “Day of ANC and platelet nadir” value ([1]; MTD level, cycle 1, recovered prior to day 22) was 10 to 14 days and the “maximum tolerated dosage (MTD)” value ([1]; iv over 1 hour daily × 5, every 21 days) was 7.5 mg/m^2/day. For the same compound, the “Patients with dose limiting toxicities” value ([1]; of 26 patients, 9 dosage levels) was 5 patients, the “recommended phase II dosage” value ([1]; ×5 q 21 days) was 7.5 mg/m^2/day and the UGT1A1 mediated glucuronidation (UGT1A1) was “does not undergo”.
